Only some compounds are listed: those with a hit (about 0.89% of all), similar ones and a draw of the others.
E-sel TNF inh: E-selectin induction blockers in HUVEC – imaging, immunofluorescence, high content, primary screen | HUVEC TNFa-induced E-selectin immunofluorescence | inhibition, % at 2 µM | 0.71% of 120,000 active;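 active = inhibition above the batch mean plus 3 SD, and confirmed as a hit on visual image review, cut at about 43% in these data; inconclusive = passes the inhibition cutoff but fails visual image review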;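 note: 0% = TNF-stimulated DMSO wells and 100% = unstimulated control wells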
HSV replic up: enhancers of HSV replication in host cells, fold increase, host cell viability; maximum fold increase; 0.005% of 220,000 active; AID 1956, 2009; HSV replication augmentation in cells; in the data active = maximum fold increase above about 1.5; inconclusive = no clear call, values can overlap the other calls; tested in PC3 cells
zVAD death inh: inhibitors of zVAD-triggered necroptosis, primary screen, L929 cells. L929 zVAD necroptosis rescue, ATP luminescence, 24 h; with zVAD 60 µM. 0.38% of 220,000 active. AID 1377, 2008. viability rescue, % at 10 µM;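 active = activation, scaled between plate controls, above about 75%, limit read from the data; inactive = activation under that limit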;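 note: 0% = zVAD with DMSO and 100% = DMSO alone without zVAD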
MDM2 E3 inh: MDM2-luciferase reporter signal enhancers, primary screen, MDM2 E3 ligase inhibitor project, cell-based, luminescence, 1536-well; 0.11% of 210,000 active; cell-based MDM2 ubiquitination luciferase reporter, 2 h; 0 = plate control, 100 = twice control, blank-subtracted; AID 1230, 2008; signal enhancement, % at 5 µM; E3 ubiquitin-protein ligase Mdm2 (Homo sapiens), Q00987;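 active = signal enhancement of 30% or more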;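 note: luminescence tracks abundance of the self-degrading MDM2-luciferase fusion protein; higher signal means inhibition of MDM2 E3 ligase activity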
Target sequence (Q00987 whole entry, looked up, the tested form may be a part): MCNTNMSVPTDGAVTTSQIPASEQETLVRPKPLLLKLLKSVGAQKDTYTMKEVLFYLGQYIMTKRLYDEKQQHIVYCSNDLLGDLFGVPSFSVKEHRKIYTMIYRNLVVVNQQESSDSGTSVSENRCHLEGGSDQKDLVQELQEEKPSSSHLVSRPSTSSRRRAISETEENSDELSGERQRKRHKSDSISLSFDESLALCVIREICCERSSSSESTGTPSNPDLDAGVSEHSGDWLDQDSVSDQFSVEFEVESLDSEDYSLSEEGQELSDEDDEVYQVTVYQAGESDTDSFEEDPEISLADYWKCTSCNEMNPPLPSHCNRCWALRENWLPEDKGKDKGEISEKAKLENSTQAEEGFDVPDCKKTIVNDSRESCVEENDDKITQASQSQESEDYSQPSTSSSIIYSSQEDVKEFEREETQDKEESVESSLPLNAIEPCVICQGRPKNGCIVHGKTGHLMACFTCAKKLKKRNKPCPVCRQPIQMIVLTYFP
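Material: Stable MDM2–luciferase fusion reporter cells | Amount: 2000 cells seeded into each well | Dosing: One concentration, 5 µM, with 0.2% DMSO | Incubation: 4 h cell settling then 2 h compound exposure, 37 °C | Measured by: Luciferase luminescence | Read-out basis: % enhancement relative to plate controls after blank subtraction | Benchmarks: Control and blank well means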
TNF necrop inh: inhibitors of TNF-alpha triggered necroptosis, primary screen, cell-based, Jurkat FADD-/-, single concentration; Jurkat FADD-/- TNF necroptosis rescue, ATP luminescence, 24 h; 0 = TNF only, 100 = no-TNF cells; activation (protection from cell death), % at 10 µM; 0.068% of 220,000 active;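 active = activation, meaning protection from cell death, of at least 50% relative to plate controls; inactive = activation below 50%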;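 note: necroptosis triggered by 40 ng/mL TNF-alpha added together with compound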
zVAD necrop conf: inhibitors of zVAD-triggered necroptosis in L929, confirmation, L929 cells, duplicate runs; shares compounds with zVAD death inh; L929 zVAD-induced necroptosis rescue, ATP luminescence, 24 h; activation (protection from necroptosis), % at 10 µM; 16% of 760 active; AID 463117, 2010;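 active = mean protection from necroptosis of at least 50% over duplicate tests; inactive = mean protection below 50%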;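 note: 0% = cells with zVAD alone and 100% = vehicle cells without zVAD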
* marks the source's active call; other numbers are inactive results; i = inactive; ? = inconclusive; . = no result shown.

SMILES	E-sel TNF inh	HSV replic up	zVAD death inh	MDM2 E3 inh	TNF necrop inh	zVAD necrop conf
CCC(=O)Nc1ccc(C(=O)CSc2nnc(-c3ccc(NS(=O)(=O)CC)cc3)o2)cc1OC	.	i	-0.3	.	0.6	.
Cc1ccc(NC(=O)COc2ccc(-c3nnco3)cc2)cc1S(=O)(=O)N1CCOCC1	.	i	78.4*	-4.6	-0.1	2.5
CC(C)(C)NC(=O)NC(=O)CN1CCN(c2cccc(Cl)c2)CC1	.	i	2.2	.	0.0	.
O=C(c1ccco1)N1CCN(C(=O)c2ccc(COc3ccc4c(c3)CCC4)o2)CC1	-10.9	i	83.1*	.	-0.9	33.8
Cc1ccccc1N1CC(O)(c2ccccc2)[N+]2=C1SCC2 (configuration not stated)	12.4	.	0.4	-0.2	0.2	.
O=C(CSc1nnc2n1CCCN2C(=S)Nc1ccc(Cl)cc1)c1ccccc1	-26.1	i	93.0*	-5.0	96.0*	3.1
O=c1[nH][nH]cc1C=Nc1ccccc1Cl	.	i	1.8	-1.7	-0.3	.
CC(=O)c1sc(NC(=O)c2ccc(C(C)(C)C)cc2)nc1C	.	i	75.5*	-27.1	3.0	1.1
CCCC(=O)Nc1nc2ccc3nc(C)sc3c2s1	.	i	91.1*	-18.6	4.6	0.4
COc1ccc(-n2c(O)c(/C=N/NS(=O)(=O)c3cccc([N+](=O)[O-])c3)c3ccccc3c2=O)cc1OC	.	?	2.6	-4.9	-1.3	.
Cc1c(C(=O)C(=O)NCC2CCCO2)c2ccccc2n1C (configuration not stated)	.	i	-1.5	-25.2	-0.6	.
CCOC(=O)N1CCN(C(=O)CCNS(=O)(=O)c2ccc3c(c2)c(=O)n(C)c(=O)n3C)CC1	7.3	i	1.2	-16.6	0.9	.
O=C(c1ccc(COc2ccccc2Cl)o1)N1CCN(c2ccccc2)CC1	2.3	i	1.6	-14.0	1.5	.
COc1ccc(COC[C@H](C)[C@H](O)[C@@H](C)[C@H]2OC(=O)[C@@H]2C)cc1	.	i	.	.	.	.
CC(C)(C)Cc1nnc(NS(C)(=O)=O)s1	-7.8	i	-0.7	.	0.2	.
CN1CCN(C(=S)c2ccc([N+](=O)[O-])cc2)CC1	-27.8	i	-0.2	7.6	-0.5	.
Cc1cc(C(=O)N/N=C/c2ccc(-c3ccc(C)c(Cl)c3)o2)n[nH]1	.	i	15.2	-11.2	10.7	.
Cc1csc(N/N=C\c2cccnc2)n1	.	i	87.5*	-10.5	9.9	7.7
Cc1ccc(NC(=O)COc2ncnc3ccccc23)cc1S(=O)(=O)N1CCOCC1	.	i	0.3	-5.4	1.4	.
O=c1[nH][nH]cc1C=Nc1ccccc1O	-16.5	i	75.2*	-7.1	8.3	12.5
COc1ccc(NC(=O)Nc2nccs2)cc1	-7.9	i	22.3	-6.6	-3.1	.
C/C(CCc1ccc2c(c1)OCO2)=N\N=C1\NC(=O)CC(C(=O)Nc2ccccc2F)S1 (configuration not stated)	.	i	-0.1	-3.1	-0.7	.
O=C(Nc1nccs1)c1cccc(NC(=O)C(F)(F)F)c1	.	i	97.0*	-6.7	15.1	46.6
O=C1NCC(O)=C1C=Nc1ccccc1O	.	i	76.5*	-14.5	13.7	6.8
O=C(CSc1nnnn1-c1ccc(O)cc1)Nc1cccc(S(=O)(=O)N2CCCC2)c1	-6.4	i	88.0*	-9.5	2.3	89.2*
SMILES	E-sel TNF inh	HSV replic up	zVAD death inh	MDM2 E3 inh	TNF necrop inh	zVAD necrop conf
O=C(Nc1ccccc1)Nc1nccs1	-2.3	i	84.6*	-8.6	7.2	7.9
NNC(=O)COc1ccc(C(F)(F)F)cc1	.	i	0.6	-11.4	0.1	.
Cn1c(C(=O)NCCCN2CCc3ccccc3C2)cc2c(=O)n(C)c3ccccc3c21	2.7	i	18.9	-8.6	0.7	.
COc1ccc(C(=O)Nc2nccs2)cc1OC	-18.1	.	80.1*	-16.5	29.7	46.2
Cc1cc(C(=O)N/N=C/c2ccc(-c3ccccc3Cl)o2)n[nH]1	.	i	83.5*	-11.7	29.8	38.3
Cn1c(C(=O)NCCCN2CCCCCC2)cc2c(=O)n(C)c3ccccc3c21	.	i	83.1*	-10.9	3.4	39.2
COC(=O)c1ccc(NC(=O)CSC2=NCCN2)cc1	.	i	91.7*	-8.6	-7.7	11.9
O=C(NC12CC3CC(CC(C3)C1)C2)c1ccc(-c2ccc(Cl)cc2)o1	-5.7	i	81.6*	-6.9	3.6	1.8
CCOC(=O)c1ccc(NC(=O)c2cccc(C)c2[N+](=O)[O-])cc1	.	i	33.0	-23.3	4.6	.
O=C(Nc1ccccc1)OCc1cnc(Cl)s1	.	i	-0.2	-10.8	13.9	.
Cc1cc(-c2nnc(CSc3nnc(NC(=O)c4ccc(C(C)(C)C)cc4)s3)o2)ccc1[N+](=O)[O-]	.	i	0.2	-13.0	1.7	.
COc1ccc(-n2cnc3cc(NC(=O)c4ccco4)ccc32)cc1	40.1	i	82.6*	-2.7	3.5	47.3
COC(=O)c1ccc(CN2CCN(C(C)C)C(CCO)C2)cc1 (configuration not stated)	.	i	0.3	-5.1	-0.1	.
CC(=O)NC1(NC(C)=O)CCN(C)CC1	.	i	-0.2	0.5	-0.9	.
COc1ccc(N2CCN(S(=O)(=O)c3cccc4cccnc34)CC2)cc1	.	i	0.8	-15.7	-0.2	.
O=C(C1=NNCC1c1ccccc1)C1CO1 (configuration not stated)	.	i	98.5*	16.6	90.5*	90.3*
O=C(c1ccco1)N1CCN(C(=O)c2ccc(COc3ccc(Cl)cc3Cl)o2)CC1	-40.5	i	86.4*	.	-10.7	34.8
